We go through 17 sequences from PMC3308013 (Journal of Immunology (Baltimore, Md. : 1950), 2011).

Where no end group is shown, it is not given here.

For orientation: IC50 means the concentration that gives 50% inhibition.

Chain of H-2 Db (P01899 25-362): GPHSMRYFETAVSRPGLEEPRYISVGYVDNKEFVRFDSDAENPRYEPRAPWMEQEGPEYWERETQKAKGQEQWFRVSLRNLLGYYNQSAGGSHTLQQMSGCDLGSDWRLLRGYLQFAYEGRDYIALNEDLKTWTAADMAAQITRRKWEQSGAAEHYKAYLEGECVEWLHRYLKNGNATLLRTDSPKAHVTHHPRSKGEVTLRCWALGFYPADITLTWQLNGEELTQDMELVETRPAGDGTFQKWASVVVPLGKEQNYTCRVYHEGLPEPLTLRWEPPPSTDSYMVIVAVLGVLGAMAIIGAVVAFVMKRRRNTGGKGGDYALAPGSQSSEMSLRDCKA
Chain of H-2 Db (P61769 21-119, further chain): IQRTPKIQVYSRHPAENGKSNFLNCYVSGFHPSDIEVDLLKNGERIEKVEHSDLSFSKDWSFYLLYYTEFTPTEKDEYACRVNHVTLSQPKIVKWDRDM

The first experiment has as its target H-2 Db (Mus musculus, UniProt P01899). Nature of the experiment: MHC peptide binding competition assay, purified H-2 Db. The procedure, abridged:
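Peptides radiolabelled by chloramine T; 1–10 nM label co-incubated at room temperature for 2 d with 1 μM to 1 nM purified H-2 Db, 1–3 μM human β2-microglobulin and protease inhibitors. Complexes captured on 28-14-8s Ab-coated plates; bound cpm counted. Test peptide at six concentrations over a 100,000-fold range, ≥3 independent assays; IC50 = concentration giving 50% inhibition of label binding.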
In turn, AAIENYVRF [AAIENYVRF] registered an IC50 of 38 nM.
Still for that read-out and setting: with AVCINNTFL [AVCINNTFL] the figure was 450 nM; with FAFVNAAHA [FAFVNAAHA], 4.9 nM.
As to FGLLNYALV [FGLLNYALV], the IC50 amounted to 1 nM.
Turning to FLPRLGTEL [FLPRLGTEL], the IC50 stood at 3050 nM.
On to GAMRAVVPI [GAMRAVVPI], for which the IC50 came to 499 nM.
On the same count and under the same terms, in the case of LAVVLWSLL [LAVVLWSLL] it was 2780 nM.
Take SARMLGDVM [SARMLGDVM]: the IC50 stood at 9210 nM.
Regarding WMKMNQTLL [WMKMNQTLL], the IC50 worked out at 131 nM.
On to YQPLLSNTL [YQPLLSNTL], for which the IC50 was 5150 nM.
As for YSVENVGLL [YSVENVGLL], the IC50 stood at 1.9 nM.

In the next experiment the target is H-2 Kb (Mus musculus, UniProt P01901). Nature of the experiment: MHC peptide binding competition assay, purified H-2 Kb.
Chain of H-2 Kb (P01901 22-369): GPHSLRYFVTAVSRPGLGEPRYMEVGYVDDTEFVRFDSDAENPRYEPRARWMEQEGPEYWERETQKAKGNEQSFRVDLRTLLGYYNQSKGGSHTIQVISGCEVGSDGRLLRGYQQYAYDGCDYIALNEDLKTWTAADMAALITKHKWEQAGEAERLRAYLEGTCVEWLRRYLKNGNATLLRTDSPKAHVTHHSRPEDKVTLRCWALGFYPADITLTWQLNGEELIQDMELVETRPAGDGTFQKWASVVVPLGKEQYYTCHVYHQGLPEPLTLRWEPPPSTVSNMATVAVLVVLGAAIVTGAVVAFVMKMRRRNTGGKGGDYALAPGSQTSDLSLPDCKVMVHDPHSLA
Chain of H-2 Kb (P61769 21-119 partner): as the sequence (P61769 21-119, further chain) above
GAINFINL [GAINFINL] had an IC50 of 6.2 nM.
INNTFLHL [INNTFLHL] registered an IC50 of 2 nM.
LGYAYINS [LGYAYINS] came in with an IC50 of 10 nM.
QTFDFGRL [QTFDFGRL] showed an IC50 of 2.1 nM.
Take SFYRFLFA [SFYRFLFA]: the IC50 amounted to 64 nM.
Consider YRFLFAFL [YRFLFAFL], for which the IC50 turned out to be 5.4 nM.
